# Source: ChEMBL document CHEMBL1123718, “Analogues and derivatives of tenoxicam. 1. Synthesis and antiinflammatory activity of analogues with different residues on the ring nitrogen and the amide nitrogen” (1987)
# Assays:
# [1] = tested on: Rattus norvegicus; assay: Anti-inflammatory activity was assessed by estimating threshold pain response after oral administration to rats; assay type: functional
# Method in brief: (§1)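 Kaolin paw model in female Füllinsdorf rats (about 70 g): 0.1 mL of 10% kaolin s.c. into the right hind paw, with oral drug in 0.5% tragacanth at 0.5 h before and 3.5 h after. Pressure pain threshold was measured after kaolin, and its increase was expressed as % of controls. ED100 was read graphically from group means, or by logit analysis with 95% CI.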
# [2] = tested on: Rattus norvegicus; assay: Anti-inflammatory activity was assessed by estimating kaolin-induced edema in rat hind paw, by administering orally; assay type: functional; details: po
# Method in brief: (§2)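 Female Füllinsdorf albino rats (about 70 g) got 0.1 mL of 10% kaolin suspension s.c. into the right hind paw. Drug in 0.5% tragacanth was given po 0.5 h before and 3.5 h after kaolin. Paw diameter was measured, and edema inhibition was expressed as % of controls. A phenylbutazone 30 mg/kg po validation group ran in each set. ED30 came from group means graphically, or from logit analysis with 95% CI.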
# [3] = tested on: Rattus norvegicus; assay: Anti-inflammatory activity was assessed by estimating kaolin-induced edema in rat hind paw, by administering orally;NE not effective up to 100 mg/kg; assay type: functional, organism-based; parameters: dose 100 mg/kg; method in brief: as §2
# [4] = tested on: Rattus norvegicus; assay: Anti-inflammatory activity was assessed by estimating threshold pain response after oral administration to rats;NE not effective up to 100 mg/kg; assay type: functional, organism-based; parameters: dose 100 mg/kg; method in brief: as §1
# [5] = tested on: Rattus norvegicus; assay: Ulcerogenic potential was assessed in a rat model by the enhancement of stress-induced gastric mucosal lesions after oral administration; assay type: functional; details: Gastric mucosa
# Method in brief: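 Female Füllinsdorf albino rats (about 160 g) were starved 24 h and given drug po in 0.5% tragacanth. They then had 2 h cold-water stress (22.5 °C) and were sacrificed. Rats with macroscopic gastric mucosal erosions were counted. ED50 was defined as the dose giving lesions in 50% of animals and calculated by probit analysis with 95% CI.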
# [6] = tested on: Rattus norvegicus; assay: Anti-inflammatory activity was assessed by estimating kaolin-induced edema in rat hind paw, by administering orally;NE denotes not effective up to 100 mg/kg; assay type: functional, organism-based; parameters: dose 100 mg/kg; method in brief: as §2
# [7] = tested on: Rattus norvegicus; assay: Anti-inflammatory activity was assessed by estimating threshold pain response after oral administration to rats; NE denotes not effective up to 100 mg/kg; assay type: functional, organism-based; parameters: dose 100 mg/kg; method in brief: as §1
# [8] = tested on: Rattus norvegicus; assay: Anti-inflammatory activity was assessed by estimating threshold pain response after oral administration to rats; NE not effective up to 100 mg/kg; assay type: functional, organism-based; parameters: dose 100 mg/kg; method in brief: as §1
# [9] = tested on: Rattus norvegicus; assay: Anti-inflammatory activity was assessed by estimating kaolin-induced edema in rat ind paw, by administering orally; assay type: functional; details: po; method in brief: as §2
# [10] = tested on: Rattus norvegicus; assay: Anti-inflammatory activity was assessed by estimating kaolin-induced edema in rat hind paw, by administering orally; NE not effective up to 100 mg/kg; assay type: functional, organism-based; parameters: dose 100 mg/kg; method in brief: as §2
SMILES,ED100 [1] [mg/kg],ED30 [2] [mg/kg],ED50 [5] [mg/kg],also measured
CN1C(C(=O)Nc2cccc(Cl)c2)=C(O)c2sccc2S1(=O)=O,>100,> 100,–,–
Cc1noc(NC(=O)C2=C(O)c3sccc3S(=O)(=O)N2C)c1C,–,–,–,ED30 [3]: No effect; ED100 [4]: No effect
CN1C(C(=O)Nc2cnccn2)=C(O)c2sccc2S1(=O)=O,56,70,1.8,–
CN1C(C(=O)Nc2ccc(O)cc2)=C(O)c2sccc2S1(=O)=O,–,–,–,ED30 [6]: No effect; ED100 [7]: No effect
CN1C(C(=O)Nc2ncccn2)=C(O)c2sccc2S1(=O)=O,–,–,–,ED30 [3]: No effect; ED100 [8]: No effect
CCN1C(C(=O)Nc2ccccn2)=C(O)c2sccc2S1(=O)=O,24,–,–,ED30 [3]: No effect
CN1C(C(=O)Nc2ccncc2)=C(O)c2sccc2S1(=O)=O,–,–,–,ED30 [6]: No effect; ED100 [7]: No effect
Cc1cc(NC(=O)C2=C(O)c3sccc3S(=O)(=O)N2C)no1,24,20,–,–
O=C(Nc1ccccn1)C1=C(O)c2sccc2S(=O)(=O)N1,>100,> 100,–,–
CN1C(C(=O)Nc2cccnc2)=C(O)c2sccc2S1(=O)=O,>100,–,6.3,ED30 [9]: 63.7 mg/kg
CN1C(C(=O)Nc2nccs2)=C(O)c2sccc2S1(=O)=O,14,20,2.2,–
CN1C(C(=O)Nc2ccccc2)=C(O)c2sccc2S1(=O)=O,75,> 100,–,–
CN1C(C(=O)Nc2ccccn2)=C(O)c2sccc2S1(=O)=O [TENOXICAM],5.3,2.6,0.7,–
CN1C(C(=O)Nc2ccccn2)=C(O)c2ccccc2S1(=O)=O [PIROXICAM],4,1.9,0.5,–
Cc1cccc(NC(=O)C2=C(O)c3sccc3S(=O)(=O)N2C)c1,3.9,43.4,7,–
Cc1cc(NC(=O)C2=C(O)c3sccc3S(=O)(=O)N2C)nc(C)n1,–,–,–,ED30 [10]: No effect; ED100 [8]: No effect
Cc1cccc(NC(=O)C2=C(O)c3sccc3S(=O)(=O)N2C)n1,27.4,30,0.5,–
